The list is not random: actives were taken first. Their share in the collection is about 3.1%.
UBC9 SUMO inh – SUMOylation inhibition; P63279; HTRF SUMOylation assay, SAE1/SAE2 + UBC9, in vitro; inhibition, % at 35 µM; 290,000 compounds, 0.36% hits; AID 2006; in the data active = inhibition above about 50%, passing the limit was not always enough
Target sequence (P63279 whole entry, looked up): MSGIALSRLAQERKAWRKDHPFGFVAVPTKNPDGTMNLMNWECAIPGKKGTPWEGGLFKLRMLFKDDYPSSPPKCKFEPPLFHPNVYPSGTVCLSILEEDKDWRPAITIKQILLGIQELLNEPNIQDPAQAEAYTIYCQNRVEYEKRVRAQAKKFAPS
PHOSPHO1 inh – inhibitors of human PHOSPHO1 phosphatase | recombinant PHOSPHO1, absorbance phosphatase assay | Q8TCT1 | 290,000 compounds, 1.1% hits | inhibition, % at 13.3 µM; in the data active = inhibition above about 60%
Target sequence (Q8TCT1 whole entry, looked up): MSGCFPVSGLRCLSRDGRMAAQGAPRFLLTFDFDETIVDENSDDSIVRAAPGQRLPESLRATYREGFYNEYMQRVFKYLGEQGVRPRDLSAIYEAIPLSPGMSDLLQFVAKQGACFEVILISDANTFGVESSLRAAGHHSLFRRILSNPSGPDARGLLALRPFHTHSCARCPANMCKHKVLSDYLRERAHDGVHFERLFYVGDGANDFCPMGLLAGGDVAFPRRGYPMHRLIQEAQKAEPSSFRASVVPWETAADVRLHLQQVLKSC
IMP-1 inh – inhibitors of Pseudomonas aeruginosa IMP-1 metallo-beta-lactamase; purified IMP-1, nitrocefin hydrolysis, epi-absorbance fluorescence; inhibition, % at 5.6 µM; 290,000 compounds, 0.45% hits;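 active = inhibition above the mean plus 3 SD of all compounds in the same screening run, cut at about 4.5% in these data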;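 note: 0% = IMP-1 with DMSO and 100% = DMSO wells lacking enzyme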
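assay system = purified recombinant IMP-1 metallo-beta-lactamase enzyme | schedule = 15 min preincubation plus 25 min reaction at 25 °C | signal = Epi-absorbance fluorescence, 480 nm excitation, 530 nm emission | read-out basis = percent inhibition from optical density relative to buffer-blank wells | controls = IMP-1 with DMSO as 0%, enzyme-free DMSO as 100%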
NS3 helicase inh – inhibitors of Hepatitis C virus NS3 helicase; AID 1800; 290,000 compounds, 0.56% hits; NS3 helicase DNA unwinding, Cy5 molecular beacon fluorescence; inhibition, % at 10.9 µM;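 active = inhibition above the mean of all tested compounds plus 3 SD, set per campaign, cut at about 35% in these data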;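 note: 0% = DMSO wells and 100% = thioflavine S control wells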
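System: Hepatitis C virus NS3 helicase domain fragment enzyme | Reagent: Annealed dual-labelled DNA beacon duplex, ATP-started | Compound dosing: 10.9 µM single point, 0.8% DMSO | Incubation: 1 h reaction at 25 °C, ATP-initiated | Technique: Cy5 fluorescence | Evaluation: Percent inhibition from t60/t0 fluorescence ratio | Benchmarks: Low DMSO, high thioflavine S at 110 µM | Replication: Singlicate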
core dimer inh – blocks dimerization of HCV core protein. TR-FRET GST/Flag-core106 dimerization, 1536-well. inhibition, % at 5 µM. 300,000 compounds, 0.33% hits. AID 1899;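 active = inhibition above the mean of all tested compounds plus 3 SD, set per screening campaign, cut at about 45% in these data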
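System: GST/Flag-tagged HCV core106 proteins. Incubation: compound-protein-antibody incubation 4 h at 22.5 °C. Technique: HTRF with 340 nm excitation, 617/671 nm emission. Medium: KF-containing HEPES buffer, pH 7.45, DTT, CHAPS, BSA. Read-out: inhibition (%) from 671 over 617 nm ratio. Also added: Eu(K)-anti-GST 90 ng/mL plus XL665-anti-Flag 1 µg/mL.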
VIM-2 inh – inhibitors of Pseudomonas aeruginosa VIM-2 metallo-beta-lactamase | AID 1527 | purified VIM-2, nitrocefin hydrolysis, epi-absorbance fluorescence | inhibition, % at 5.6 µM | 290,000 compounds, 0.89% hits;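 active = inhibition above the mean of all tested compounds plus 3 SD, cutoff set per screening run, cut at about 7.5% in these data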;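 note: red hydrolysis product quenches plate fluorescence so inhibitors raise well fluorescence; 0% = enzyme with DMSO and 100% = DMSO without enzyme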
Numbers without * were called inactive.

How did O=c1nc2s/c(=C\c3ccc(-c4ccccc4[N+](=O)[O-])o3)c(=O)n2nc1-c1ccccc1 do in these assays?
UBC9 SUMO inh: 30.4; PHOSPHO1 inh: 74.2*; IMP-1 inh: -1.0; NS3 helicase inh: 42.8*; VIM-2 inh: -5.0

What do the screens show for `O=C1C(C=Nc2ccccc2O)=C(O)c2ccccc21`?
UBC9 SUMO inh: 14.8; PHOSPHO1 inh: 35.1; IMP-1 inh: -1.9; NS3 helicase inh: 5.5; core dimer inh: -4.7; VIM-2 inh: -1.9

How did COc1ccc(CCNC(=O)c2cccnc2Cl)cc1OC do in these assays?
core dimer inh: 3.8

What do the screens show for `CCOC(=O)Cc1csc(SCn2nnc3ccccc3c2=O)n1`?
UBC9 SUMO inh: -1.0; PHOSPHO1 inh: 38.7; IMP-1 inh: -0.3; NS3 helicase inh: -8.9; core dimer inh: 2.4; VIM-2 inh: -1.4

How did Oc1ccc(Cl)cc1-c1cc(-c2ccco2)[nH]n1 do in these assays?
UBC9 SUMO inh: -6.7; PHOSPHO1 inh: 0.1; IMP-1 inh: -0.1; NS3 helicase inh: 33.9; core dimer inh: -1.0; VIM-2 inh: 2.1

What do the screens show for `CCOC(=O)/C=C1\SCC(=O)N1Cc1nnc(-c2ccccc2Br)o1`?
UBC9 SUMO inh: 10.9; PHOSPHO1 inh: 0.9; IMP-1 inh: -2.2; NS3 helicase inh: 12.0; core dimer inh: 63.8*; VIM-2 inh: -3.2

Results for N#Cc1ccc(-c2csc(NC(=O)c3ccc(N4C(=O)CCC4=O)cc3)n2)cc1 ?
UBC9 SUMO inh: 14.0; PHOSPHO1 inh: 29.7; IMP-1 inh: -0.1; NS3 helicase inh: 0.9; core dimer inh: 0.9; VIM-2 inh: 1.3

How did CC(C)(C)c1ccc(/C([O-])=C(/C(=S)NCc2ccco2)[n+]2ccccc2)cc1 do in these assays?
UBC9 SUMO inh: -1.6; PHOSPHO1 inh: 83.5*; IMP-1 inh: -7.1; NS3 helicase inh: 14.2; core dimer inh: 53.2*; VIM-2 inh: -4.2

Results for CN1CCN(c2nnc(-c3ccc(Cl)cc3)c3ccccc23)CC1 ?
UBC9 SUMO inh: 0.6; PHOSPHO1 inh: 15.6; IMP-1 inh: -2.4; NS3 helicase inh: -16.7; core dimer inh: -4.5; VIM-2 inh: 10.1*

Results for O=C(O)c1ccc2c3c(ncnc13)-c1ccccc1C2=O ?
UBC9 SUMO inh: 16.8; PHOSPHO1 inh: 104.8*; IMP-1 inh: -1.9; NS3 helicase inh: -2.7; core dimer inh: -2.8; VIM-2 inh: 3.6

What do the screens show for `COc1ccc(C(=O)N/N=C/c2cc3ccccc3[nH]c2=S)cc1`?
UBC9 SUMO inh: 21.4; PHOSPHO1 inh: 91.3*; IMP-1 inh: -2.5; NS3 helicase inh: -0.6; core dimer inh: -42.7; VIM-2 inh: -4.6

How did CCCc1cc(-n2ccnc2)n2c(nc3ccccc32)c1C#N do in these assays?
UBC9 SUMO inh: 23.0; PHOSPHO1 inh: -7.3; IMP-1 inh: -6.7; NS3 helicase inh: 11.3; core dimer inh: 3.6; VIM-2 inh: 5.4

Results for CCCc1nn(C)c2c(=O)[nH]c(-c3cc(S(=O)(=O)Nc4ccc(NC(C)=O)cc4)ccc3OCC)nc12 ?
UBC9 SUMO inh: 15.3; PHOSPHO1 inh: 10.6; IMP-1 inh: -0.1; NS3 helicase inh: 8.2; core dimer inh: 4.2; VIM-2 inh: -1.5

What do the screens show for `CCn1c(-c2csc3c2CCCC3)n[nH]c1=S`?
UBC9 SUMO inh: 8.5; PHOSPHO1 inh: -5.1; IMP-1 inh: -3.8; NS3 helicase inh: 6.5; core dimer inh: 3.1; VIM-2 inh: -3.3

Results for Cc1cc(C)cc(NC(=O)COC(=O)CN=C2NS(=O)(=O)c3ccccc32)c1 ?
UBC9 SUMO inh: 11.2; PHOSPHO1 inh: 5.8; IMP-1 inh: -0.8; NS3 helicase inh: -1.9; core dimer inh: -1.1; VIM-2 inh: -1.6

How did Clc1ncccc1-c1nc2ccccc2s1 do in these assays?
UBC9 SUMO inh: 20.3; PHOSPHO1 inh: 61.2*; IMP-1 inh: -2.9; NS3 helicase inh: 3.0; core dimer inh: 3.4; VIM-2 inh: -0.2

Results for COc1cc(C2C(C#N)=C(N)Oc3cc(C)oc(=O)c32)cc(OC)c1OC (stereo unspecified) ?
UBC9 SUMO inh: -13.8; PHOSPHO1 inh: 44.1; IMP-1 inh: -4.4; NS3 helicase inh: -1.0; core dimer inh: 1.1; VIM-2 inh: -3.9

Results for CCOc1ccc(-c2cc(NC(=O)c3c(F)cccc3F)c(C(=O)O)s2)cc1 ?
UBC9 SUMO inh: 6.4; PHOSPHO1 inh: 39.4; IMP-1 inh: 0.5; NS3 helicase inh: 32.0; VIM-2 inh: 1.0

How did CCOC(=O)/C(=C/C=C1\Sc2cc(C)c(C)cc2N1CC)C(C)=O do in these assays?
UBC9 SUMO inh: -21.9; PHOSPHO1 inh: 19.9; IMP-1 inh: 4.8*; NS3 helicase inh: 6.5; VIM-2 inh: 2.8

Results for N#CC1=C(SCc2ccccc2)NC2=C(C(=O)CCC2)C1c1ccc2c(c1)OCO2 (stereo unspecified) ?
UBC9 SUMO inh: 4.7; PHOSPHO1 inh: 93.4*; IMP-1 inh: -5.0; NS3 helicase inh: 0.3; core dimer inh: 19.1; VIM-2 inh: -3.4

What do the screens show for `CCCCN1CNC(=S)N(c2cc(C)ccc2C)C1`?
UBC9 SUMO inh: 0.0; PHOSPHO1 inh: 61.3*; IMP-1 inh: -1.8; NS3 helicase inh: 6.2; core dimer inh: -0.4; VIM-2 inh: -1.4

Results for CCN(CC)S(=O)(=O)c1cc(NC(=O)Cn2ncc(Cl)c(Cl)c2=O)ccc1C ?
UBC9 SUMO inh: 66.5*; PHOSPHO1 inh: 12.1; IMP-1 inh: -2.5; NS3 helicase inh: 8.3; core dimer inh: 38.2; VIM-2 inh: -3.0

How did CCOc1cc(CNc2ccc(O)cc2)cc(Br)c1OCc1ccccc1F do in these assays?
UBC9 SUMO inh: 46.3; PHOSPHO1 inh: 13.6; IMP-1 inh: -2.8; NS3 helicase inh: 15.0; core dimer inh: 6.4; VIM-2 inh: -2.7

Results for O=C(CSc1nnc(-c2cccc(F)c2)o1)N1CCCC1 ?
UBC9 SUMO inh: 5.3; PHOSPHO1 inh: 22.0; IMP-1 inh: -2.3; NS3 helicase inh: 9.4; core dimer inh: 1.1; VIM-2 inh: -2.3

What do the screens show for `CCOC(=O)Cc1csc(-n2sc3ccccc3c2=O)n1`?
UBC9 SUMO inh: 9.0; PHOSPHO1 inh: 95.7*; IMP-1 inh: -2.7; NS3 helicase inh: 17.5; core dimer inh: 59.1*; VIM-2 inh: -2.2

Results for S=c1[nH]c2ccccc2n1CCOc1ccccc1 ?
UBC9 SUMO inh: 0.4; PHOSPHO1 inh: -45.7; IMP-1 inh: 0.4; NS3 helicase inh: 27.6; core dimer inh: 2.7; VIM-2 inh: -0.9

Results for COC(=O)c1ccccc1NC(=O)c1sc(=S)n(C)c1N ?
UBC9 SUMO inh: 18.4; PHOSPHO1 inh: 90.1*; IMP-1 inh: -5.1; NS3 helicase inh: 16.2; core dimer inh: 1.1; VIM-2 inh: -2.6
